# MrgX1 PAM: human MrgX1 positive allosteric modulation, primary screen. Q96LB2. hit rate 0.63% among 310,000. AID 588675. MrgX1-HEK293, Fluo-4 calcium flux, FDSS; active compounds read high. B-score at 10 µM;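 active means plate-corrected calcium response at least 3 library SD above typical, normal starting fluorescence, not activating the receptor alone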;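 further: compound read alongside a low EC10 to EC30 dose of BAM8-22 agonist; peak minus trough fluorescence over baseline measured at the second addition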
# Target sequence (Q96LB2 whole entry, looked up): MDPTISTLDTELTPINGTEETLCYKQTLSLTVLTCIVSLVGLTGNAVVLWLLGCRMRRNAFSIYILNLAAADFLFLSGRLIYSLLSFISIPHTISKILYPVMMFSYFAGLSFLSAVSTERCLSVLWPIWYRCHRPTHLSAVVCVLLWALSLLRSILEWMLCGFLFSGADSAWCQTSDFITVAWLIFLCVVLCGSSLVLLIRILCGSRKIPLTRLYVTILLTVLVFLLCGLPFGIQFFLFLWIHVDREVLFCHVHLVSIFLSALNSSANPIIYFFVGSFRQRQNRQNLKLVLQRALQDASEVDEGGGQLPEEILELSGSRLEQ
# MrgX1 agonist: activates human MrgX1 receptor signaling; B-score at 10 µM; hit rate 0.44% among 310,000; Q96LB2; MrgX1-HEK293 cells, Fluo-4 calcium fluorescence, agonist mode; active compounds read high; AID 588627;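 active means calcium response B-score plate-corrected fluorescence ratio at least 3 library SD, with starting fluorescence B-score inside 5 SD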
#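 Material – MrgX1-expressing HEK293 cells · Input – 15,000 cells seeded per well · Dosing – compound as first of three additions · Times – overnight seeding, then 1 h dark dye loading · Measured by – kinetic Fluo-4 NW fluorescence of intracellular calcium · Read-out – B-scored fluorescence response ratio · Benchmarks – positive and negative control wells on each plate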
# RGS4 pot: potentiators or activators of RGS4. HEK293 M3R/inducible RGS4, carbachol calcium flux Fluo4; active compounds read low. B-score at 10 µM. hit rate 0.92% among 310,000. AID 463111;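 active means B-score of the integrated calcium signal more than 4 SD below the library mean, with starting fluorescence not abnormally high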;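 further: negative B-score means reduced calcium response which marks RGS4 activation or potentiation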
#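 test system = HEK293 cells with stable M3R and inducible RGS4 | schedule = recording 10 s baseline at 1 Hz, 100 s post-agonist | technique = Fluo4-AM (2 µM) calcium-flux fluorescence, kinetic read | measure = Agonist-evoked peak-minus-minimum fluorescence over baseline, integrated ratio, B score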
# MrgX1 antag: human MrgX1 receptor antagonism, primary screen; Q96LB2; MRGX1-HEK293 calcium flux, Fluo-4, BAM8-22 antagonism; active compounds read low; B-score at 10 µM; hit rate 1.3% among 310,000; AID 588676;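 active means calcium-response B-score plate-corrected more than 3 library SD below zero, starting fluorescence within 5 deviations, no agonist response on first addition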;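 further: peak minus trough fluorescence over baseline after final BAM8-22 challenge near maximal dose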
# RGS4 block: inhibitors of human RGS4; P49798; hit rate 0.45% among 310,000; HEK293 M3R/RGS4 inducible, Fluo-4 calcium flux; active compounds read high; triggered by carbachol at its EC20; B-score at 10 µM;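 active means B-score, a plate-corrected calcium signal, over three deviations above library mean, with baseline fluorescence within five deviations of library mean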;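 further: RGS4 expression induced by doxycycline in cells with stable M3 receptor; B-score is computed from the integrated fluorescence ratio over baseline after carbachol; higher B-score means a larger calcium signal and so more RGS4 inhibition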
# Target sequence (P49798 whole entry, looked up): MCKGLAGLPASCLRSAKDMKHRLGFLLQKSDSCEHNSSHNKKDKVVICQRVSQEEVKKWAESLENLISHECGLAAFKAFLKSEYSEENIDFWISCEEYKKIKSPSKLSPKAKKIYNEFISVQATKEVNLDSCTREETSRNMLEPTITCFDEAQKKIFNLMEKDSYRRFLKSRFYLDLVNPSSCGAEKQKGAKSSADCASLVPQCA
# MrgX1 PAM conf: confirmation of human MrgX1 receptor positive allosteric modulators; shares compounds with MrgX1 PAM; MrgX1-HEK293, Fluo-4 calcium fluorescence, FDSS; activation (ratio percentage), % at 10 µM; hit rate 13% among 1,200;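 active means ratio at least 3 SD above the weak peptide control, stable starting fluorescence, no direct agonism earlier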;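 further: compound followed by low BAM8-22 agonist challenge near EC20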
# HEK293 Ca flux: MrgX1 antagonist counter-screen hit in parental HEK293 cells; shares compounds with MrgX1 antag; Fluo-4 calcium fluorescence, FDSS; fluorescence ratio F(max-min)/F0 at 10 µM; hit rate 2% among 4,000;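 active means duplicate-averaged calcium fluorescence ratio at least three times the standard deviation of buffer wells, a nonspecific response in parental cells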
# HEK293 Ca counter: activity in parental HEK293 cells without MrgX1. shares compounds with MrgX1 antag. parental HEK293 calcium flux, Fluo-4 fluorescence ratio; active compounds read high. fluorescence ratio F(max-min)/F0 at 10 µM. hit rate 0.4% among 4,000;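 active means calcium fluorescence ratio, averaged over duplicates, at least 3 SD of the buffer-well ratio, meaning a nonspecific response in receptor-free cells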;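 further: untransfected parental HEK293 lacking MrgX1 used as counterscreen for MrgX1 allosteric activators; fluorescence change taken during the second addition on a kinetic imager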
# HEK293 Ca cntr2: counter-screen for MrgX1 activators: effect in parental HEK293 cells; shares compounds with MrgX1 antag; Fluo-4 calcium fluorescence (FDSS); active compounds read high; fluorescence ratio F(max-min)/F0 at 10 µM; hit rate 8.7% among 4,000; AID 624115;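 active means calcium fluorescence ratio at least three times the spread of buffer wells, meaning a non-specific response in parental cells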
# Starred values were filed as active, the others as inactive; i = inactive; x = no result given. Rows were chosen to be rich in hits. Some 3.5% of all compounds tested hit in one or more screens of this group.
SMILES,MrgX1 PAM,MrgX1 agonist,RGS4 pot,MrgX1 antag,RGS4 block,MrgX1 PAM conf,HEK293 Ca flux,HEK293 Ca counter,HEK293 Ca cntr2
COc1ccccc1CNC(=O)C1CCC(CNc2c(N3CCC(C)CC3)c(=O)c2=O)CC1 (stereo unspecified),6.6*,i,i,i,i,i,i,i,i
Cc1cccc(C(=O)Nc2ccc(C(=O)/C=C/c3cccnc3)cc2)c1,i,i,i,i,i,x,x,x,x
COC(=O)c1ccn(Cc2ccccc2Cl)n1,x,x,i,x,i,x,x,x,x
CN1CCCC(OC(=O)c2ccccc2Br)C1 (stereo unspecified),6.57*,i,i,i,i,i,i,i,i
CS(=O)(=O)c1ccc2nc(NC(=O)C3COc4ccccc4O3)sc2c1 (stereo unspecified),6.63*,i,i,i,i,i,i,i,i
CSc1nccc(Nc2ccccc2)c1C#N,15.5*,i,i,i,i,8.6%*,i,i,i
CC(=O)c1sc(NS(=O)(=O)c2ccc(C)cc2)nc1-c1ccccc1,16.4*,i,i,i,i,i,i,i,i
O=C(COc1ccccc1)N1CCN=C1SCc1cccnc1,i,i,i,i,i,x,x,x,x
Cc1c(C(=O)NCCC2=CCCCC2)sc2ncnc(N3CCCCC3C)c12 (stereo unspecified),i,i,i,i,i,x,x,x,x
CCc1cc2c(N3CCCCC3)ncnc2s1,10.7*,i,i,i,i,i,i,i,i
CN(C)CCCNc1ccc(-c2cc(Nc3cccc(Cl)c3)ncn2)cn1,7.82*,i,i,i,i,i,i,i,i
O=C(COc1ccccc1)N1CCN=C1SCc1ccc(F)cc1,8.59*,i,i,i,i,i,i,i,i
c1ccc2nc(-c3ccc(-n4ccnc4)cc3)ccc2c1,8.92*,i,i,i,i,i,i,i,i
Cc1sc2ncnc(N3CCCCC3)c2c1C,6.81*,i,i,i,i,i,i,i,i
CCOC(=O)c1c(-c2ccc(F)cc2)csc1NC(=O)C1CCCO1 (stereo unspecified),10.7*,i,i,i,i,i,i,i,i
COc1ccc(-c2cn(-c3ccccc3)nc2CO)cc1,8.57*,i,i,i,i,i,i,i,i
CC(C)Cc1ccc(C(C)C(=O)Nc2ccccc2O)cc1 (stereo unspecified),6.96*,i,i,i,i,i,i,i,i
COc1ccc2[nH]c(=O)c(CN(Cc3nnnn3Cc3ccco3)C3CCCCC3)cc2c1,9.28*,i,i,i,i,i,i,i,i
N#CCSc1n[nH]c2nc3c(c(=O)n12)C1(CCCCC1)Cc1ccccc1-3,i,i,i,i,i,x,x,x,x
OC[C@H]1O[C@@H](n2cnc3c(Nc4ccccc4)ncnc32)[C@H](O)[C@@H]1O,7.07*,i,i,i,i,i,i,i,i
Clc1ccc(-c2nnnn2-c2ccc(Cl)cc2)cc1,10.6*,i,i,i,i,i,i,i,i
Cc1ccc(-n2c(COc3ccccc3)n[nH]c2=S)cc1,7.96*,i,i,i,i,i,i,i,i
COc1ccc(CC(=O)Nc2cc(=O)n(C)c(=O)n2C)cc1OC,6.64*,i,i,i,i,i,i,i,i
N=C1/C(=C\c2ccc(-c3cc(Cl)cc(Cl)c3)o2)C(=O)N=C2SC=C(c3ccccc3)N12,i,i,i,i,i,x,x,x,x
CCN1C(=O)C(CC(=O)Nc2ccc(F)cc2)N(Cc2ccco2)C1=S (stereo unspecified),9.25*,i,i,i,i,i,i,i,i
SMILES,MrgX1 PAM,MrgX1 agonist,RGS4 pot,MrgX1 antag,RGS4 block,MrgX1 PAM conf,HEK293 Ca flux,HEK293 Ca counter,HEK293 Ca cntr2
COc1cccc(CN(C)C(=O)CCNC(=O)c2ccc(Br)cc2)c1,i,i,i,i,i,x,x,x,x
Cc1ccc(S(=O)(=O)N/N=C/c2cccc3nccnc23)cc1,20.3*,i,i,i,i,i,i,i,i
Cc1cccc(N=C2CSC(=O)N2)c1,7.39*,i,i,i,i,i,i,i,i
CNS(=O)(=O)c1ccc(NC(=O)c2cc(-c3ccncc3)nc3ccc(Cl)cc23)cc1,i,i,i,i,i,x,x,x,x
CC1(C)CC(=O)c2sc(NC(=O)C3COc4ccccc4O3)nc2C1 (stereo unspecified),9.44*,i,i,i,i,i,i,i,i
COc1cc(/C=C2\C(=O)NN(c3ccc(C)cc3)C2=O)cc([N+](=O)[O-])c1O,i,i,i,i,i,x,x,x,x
CCCCN(C)CCNC(=O)C(NC(=O)C1CCC(C)CC1)C(C)C (stereo unspecified),i,i,i,i,i,x,x,x,x
O=S(=O)(NCc1ccccn1)c1cc(Cl)ccc1Cl,i,i,i,i,i,x,x,x,x
Cc1c(NC(=O)COC(=O)c2ccc(Br)o2)c(=O)n(-c2ccccc2)n1C,i,i,i,i,i,x,x,x,x
N=c1oc2ccc3ccccc3c2cc1C(N)=S,i,i,i,i,i,x,x,x,x
Cc1ccc(NC(=O)c2cccnc2)cc1S(=O)(=O)N(C)C,i,i,i,i,i,x,x,x,x
Cc1ccc(-c2csc(NC(=O)C3CC=CCC3C(=O)O)c2C(=O)OC(C)C)cc1 (stereo unspecified),7.3*,i,i,i,i,i,i,i,i

# Compound activity (PubChem)
